Experimental data from ChEMBL document CHEMBL1122643, “Alpha-adrenoreceptor reagents. 2. Effects of modification of the 1,4-benzodioxan ring system on alpha-adrenoreceptor activity” (J Med Chem, 1984).
Activity calls are given as the source filed them. The rule behind the calls is not given here.

Legend:
[1] = Ratio of agonist potencies against alpha2 and alpha-1 adrenoceptors; assay type: functional
[2] = molecular target: T1, Alpha-2 adrenergic receptor (Mus musculus) (UniProt P30545+Q01338+Q01337); experiment: Ability to antagonize the inhibitory effect of clonidine on the mouse vas deferens is the presynaptic alpha-2 adrenergic receptor antagonist potency relative to idazoxan = 1.; assay type: functional, tissue-based
Outline: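 Male adult mouse vasa deferentia (MFI >30 g), 0.5 g initial tension, Mg-free Krebs, 30 °C, 95% O2/5% CO2. Field stimulation at 0.1 Hz, 3-ms pulses, 100-140 V set to give ~100-mg twitch, recorded isometrically.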

[3] = molecular target: T2, Adrenergic receptor alpha-1 (Rattus norvegicus) (UniProt P15823+P23944+P43140); experiment: Agonism at Alpha-1 adrenoceptor determined in rat anococcygeus preparation; Inactive.; assay type: functional
Outline: (§1)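 Isolated tissue agonist test, potency compared directly with the standard in the same experiment. Standard dose-response curves were run before and after the test compound's curve. Rat anococcygeus (male Sprague-Dawley, 200-250 g; Krebs, 30 °C, 95% O2/5% CO2) was compared with phenylephrine. Field-stimulated mouse vas deferens (0.1 Hz, Mg-free Krebs, 30 °C) was compared with clonidine.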

[4] = molecular target: T3, Adrenergic receptor alpha-1 (Rattus norvegicus, UniProt P15823+P23944+P43140); experiment: Alpha-1 adrenergic receptor […] in rat anococcygeus assay; assay type: functional; outline: as §1
T3 sequence (P15823 whole entry): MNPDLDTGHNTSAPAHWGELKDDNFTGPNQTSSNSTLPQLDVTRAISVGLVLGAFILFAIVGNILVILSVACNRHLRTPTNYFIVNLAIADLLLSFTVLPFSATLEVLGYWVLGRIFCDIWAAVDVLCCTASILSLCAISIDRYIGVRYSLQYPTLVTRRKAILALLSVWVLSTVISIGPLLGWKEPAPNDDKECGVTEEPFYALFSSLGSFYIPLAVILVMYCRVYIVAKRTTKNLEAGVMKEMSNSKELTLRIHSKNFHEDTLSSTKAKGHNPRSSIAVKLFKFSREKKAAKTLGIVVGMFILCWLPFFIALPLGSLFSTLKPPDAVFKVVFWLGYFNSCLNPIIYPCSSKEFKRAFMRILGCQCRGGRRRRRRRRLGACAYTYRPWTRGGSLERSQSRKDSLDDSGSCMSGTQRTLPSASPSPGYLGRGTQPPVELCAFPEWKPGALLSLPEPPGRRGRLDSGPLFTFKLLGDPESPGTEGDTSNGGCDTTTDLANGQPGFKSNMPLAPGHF
T3 sequence (P23944 whole entry): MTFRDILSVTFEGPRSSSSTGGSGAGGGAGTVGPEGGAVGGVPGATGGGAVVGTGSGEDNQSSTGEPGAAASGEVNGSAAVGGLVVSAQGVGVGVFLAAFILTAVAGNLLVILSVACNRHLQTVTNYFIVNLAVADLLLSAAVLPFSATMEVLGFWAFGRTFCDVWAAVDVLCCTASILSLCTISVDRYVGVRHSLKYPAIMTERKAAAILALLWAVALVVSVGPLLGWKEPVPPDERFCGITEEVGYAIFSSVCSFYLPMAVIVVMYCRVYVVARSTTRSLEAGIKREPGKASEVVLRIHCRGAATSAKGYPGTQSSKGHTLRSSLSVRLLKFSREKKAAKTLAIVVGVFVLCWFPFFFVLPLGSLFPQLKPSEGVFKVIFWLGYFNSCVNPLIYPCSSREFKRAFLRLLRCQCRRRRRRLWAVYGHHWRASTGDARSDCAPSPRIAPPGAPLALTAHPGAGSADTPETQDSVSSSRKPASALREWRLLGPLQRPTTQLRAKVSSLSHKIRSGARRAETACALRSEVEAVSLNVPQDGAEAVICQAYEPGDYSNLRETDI
T3 sequence (P43140 whole entry): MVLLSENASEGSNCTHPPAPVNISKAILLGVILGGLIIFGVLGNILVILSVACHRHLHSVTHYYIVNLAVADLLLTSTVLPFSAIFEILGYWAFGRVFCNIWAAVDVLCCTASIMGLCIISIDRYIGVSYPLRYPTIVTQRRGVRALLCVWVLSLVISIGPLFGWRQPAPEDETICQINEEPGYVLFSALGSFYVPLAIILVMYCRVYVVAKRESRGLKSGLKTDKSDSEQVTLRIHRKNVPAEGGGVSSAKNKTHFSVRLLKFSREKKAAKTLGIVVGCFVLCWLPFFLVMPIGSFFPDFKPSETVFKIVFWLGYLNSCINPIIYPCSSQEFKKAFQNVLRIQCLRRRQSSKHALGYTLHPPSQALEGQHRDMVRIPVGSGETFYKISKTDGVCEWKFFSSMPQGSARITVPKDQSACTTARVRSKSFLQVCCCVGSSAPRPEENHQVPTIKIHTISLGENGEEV

[5] = molecular target: T4, Alpha-2 adrenergic receptor (Mus musculus, UniProt P30545+Q01338+Q01337); experiment: Alpha-2 adrenergic receptor […] in mouse vas deferens relative to clonidine; assay type: functional, tissue-based; outline: as §1
T4 sequence (P30545 whole entry): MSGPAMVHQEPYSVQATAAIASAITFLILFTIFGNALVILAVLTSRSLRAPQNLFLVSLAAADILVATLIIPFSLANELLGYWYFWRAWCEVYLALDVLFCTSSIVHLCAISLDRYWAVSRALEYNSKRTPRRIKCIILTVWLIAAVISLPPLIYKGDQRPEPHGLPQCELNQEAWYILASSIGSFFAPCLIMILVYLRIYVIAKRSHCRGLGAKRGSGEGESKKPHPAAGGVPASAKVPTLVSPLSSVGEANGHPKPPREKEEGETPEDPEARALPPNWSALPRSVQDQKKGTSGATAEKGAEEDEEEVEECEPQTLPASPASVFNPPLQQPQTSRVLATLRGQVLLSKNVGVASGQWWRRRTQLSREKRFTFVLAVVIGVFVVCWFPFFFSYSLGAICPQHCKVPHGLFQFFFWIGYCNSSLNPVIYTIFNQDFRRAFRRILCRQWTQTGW
T4 sequence (Q01338 whole entry): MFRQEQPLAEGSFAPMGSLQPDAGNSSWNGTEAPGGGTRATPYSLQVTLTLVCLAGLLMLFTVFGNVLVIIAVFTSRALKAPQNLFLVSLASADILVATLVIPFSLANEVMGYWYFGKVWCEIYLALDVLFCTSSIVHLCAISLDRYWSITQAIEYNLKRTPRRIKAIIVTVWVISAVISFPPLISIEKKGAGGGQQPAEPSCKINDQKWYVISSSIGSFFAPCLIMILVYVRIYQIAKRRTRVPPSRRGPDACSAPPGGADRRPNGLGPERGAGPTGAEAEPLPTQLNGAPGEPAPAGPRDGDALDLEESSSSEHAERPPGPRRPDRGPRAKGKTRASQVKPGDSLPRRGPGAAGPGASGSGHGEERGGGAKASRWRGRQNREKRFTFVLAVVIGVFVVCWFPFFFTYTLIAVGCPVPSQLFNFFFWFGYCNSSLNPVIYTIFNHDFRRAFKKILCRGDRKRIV
T4 sequence (Q01337 whole entry): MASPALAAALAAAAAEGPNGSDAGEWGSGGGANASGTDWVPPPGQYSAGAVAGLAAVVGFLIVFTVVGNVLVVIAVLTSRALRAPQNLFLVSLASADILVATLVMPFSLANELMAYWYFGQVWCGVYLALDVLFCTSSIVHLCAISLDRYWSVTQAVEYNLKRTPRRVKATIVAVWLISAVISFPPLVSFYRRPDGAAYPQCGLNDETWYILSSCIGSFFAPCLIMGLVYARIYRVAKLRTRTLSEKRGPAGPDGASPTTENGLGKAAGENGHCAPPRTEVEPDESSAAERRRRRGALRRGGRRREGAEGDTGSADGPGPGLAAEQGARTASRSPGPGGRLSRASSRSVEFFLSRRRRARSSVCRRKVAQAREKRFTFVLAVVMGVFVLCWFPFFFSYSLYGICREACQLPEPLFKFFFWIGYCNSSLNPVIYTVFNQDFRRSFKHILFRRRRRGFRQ

[6] = molecular target: T2, Adrenergic receptor alpha-1 (Rattus norvegicus); experiment: In vitro inhibition of the contractile effect of phenylephrine on the isolated rat anococcygeus; potency relative to idazoxan.; assay type: functional
[7] = Selectivity between pre- and post-synaptic sites of action.; assay type: functional
[8] = molecular target: T1, Alpha-2 adrenergic receptor (Mus musculus); experiment: Presynaptic alpha-2 adrenergic receptor from mouse vas deferens agonistic activity relative to clonidine = 1.; assay type: functional, tissue-based; outline: as §1
[9] = molecular target: T2, Adrenergic receptor alpha-1 (Rattus norvegicus); experiment: In vitro inhibition of the contractile effect of phenylephrine on the isolated rat anococcygeus; potency relative to idazoxan; Inactive.; assay type: functional
[10] = molecular target: T2, Adrenergic receptor alpha-1 (Rattus norvegicus); experiment: Post-synaptic alpha-1 adrenergic receptor (rat anococcygeus) agonistic activity relative to phenylephrine; assay type: functional; outline: as §1
[11] = molecular target: T2, Adrenergic receptor alpha-1 (Rattus norvegicus); experiment: Agonism in vitro at Alpha-1 adrenoceptor determined in rat anococcygeus preparation.; assay type: functional; outline: as §1
[12] = molecular target: T1, Alpha-2 adrenergic receptor (Mus musculus); experiment: Presynaptic alpha-2 adrenergic receptor agonistic activity in mouse vas deferens relative to clonidine; assay type: functional, tissue-based; outline: as §1
[13] = molecular target: T1, Alpha-2 adrenergic receptor (Mus musculus); experiment: Presynaptic alpha-2 adrenergic receptor agonist activity in isolated mouse vas deferens; assay type: functional, tissue-based
Outline: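 Vasa deferentia from adult male MFI mice (>30 g) were held at 0.5 g initial tension in Mg-free Krebs solution at 30 °C, gassed with 95% O2/5% CO2. Tissues were field-stimulated at 0.1 Hz with 3-ms pulses, with voltage (100-140 V) set for about 100-mg twitches, recorded isometrically. Potency was expressed relative to the standard, run before and after each analogue curve in the same tissue.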

[14] = molecular target: T1, Alpha-2 adrenergic receptor (Mus musculus); experiment: Inhibition of alpha-2 adrenergic receptor; assay type: functional
[15] = molecular target: T2, Adrenergic receptor alpha-1 (Rattus norvegicus); experiment: Post-synaptic alpha-1 adrenergic receptor (rat anococcygeus) agonistic activity relative to phenylephrine; Inactive; assay type: functional; outline: as §1
[16] = molecular target: T4, Alpha-2 adrenergic receptor; experiment: Alpha-2 adrenergic receptor […] in mouse vas deferens assay compared to clonidine; assay type: functional, tissue-based; outline: as §1

Row | SMILES | Antagonist potency [2] | Agonist potency [3] | pA2 [5] | Antagonist potency [6] | Ratio [7] | Agonist potency [8] | Antagonist potency [9] | Agonist potency [11] | Agonist potency [12] | further results
1 | CCC1(C2=NCCN2)Cc2ccccc2O1.Cl (configuration not stated) [EFAROXAN HYDROCHLORIDE] | 1.8 | inactive | 8.32 | 0.3 | 6 | inactive | – | – | – | Selectivity ratio [1]: 258; pA2 [4]: 5.91
2 | Cc1cccc2c1OC(C1=NCCN1)C2.Cl (configuration not stated) | 1.6 | inactive | 8.22 | 0.67 | 2.4 | inactive | – | – | – | –
3 | Cl.Clc1ccc2c(c1)CC(C1=NCCN1)O2 (configuration not stated) | 0.53 | inactive | 7.8 | 0.35 | 1.5 | inactive | – | – | – | Selectivity ratio [1]: 5.6; pA2 [4]: 7.05
4 | Cc1cc(Cl)cc2c1OC(C1=NCCN1)C2 (configuration not stated) | 0.5 | – | – | – | – | inactive | inactive | – | – | Agonist potency [10]: 1
5 | Cc1cccc2c1CC(C1=NCCN1)O2 (configuration not stated) | 0.1 | – | – | – | – | – | inactive | 1.3 | 0.2 | –
6 | Clc1ccc2c(c1Cl)OC(C1=NCCN1)C2 (configuration not stated) | 0.12 | – | – | – | – | – | inactive | 0.001 | 0.03 | –
7 | Clc1cccc(Cl)c1NC1=NCCN1 | – | – | – | – | – | – | – | – | – | pD2 [13]: 8.8; IC40 [14]: 3.68 nM
8 | Cl.c1ccc2c(c1)CC(C1=NCCN1)O2 (configuration not stated) | 1.7 | – | 8.35 | 0.16 | 10.6 | inactive | – | 0.01 | – | –
9 | CCCCCC1(C2=NCCN2)Cc2ccccc2O1.Cl (configuration not stated) | 0.44 | inactive | 7.97 | 1 | 0.44 | inactive | – | – | – | Selectivity ratio [1]: 32; pA2 [4]: 6.47
10 | COc1ccc2c(c1)CC(C1=NCCN1)O2 (configuration not stated) | 0.12 | – | – | 0.023 | 5.2 | inactive | – | – | – | Agonist potency [15]: inactive
11 | Cl.c1ccc2c(c1)OCC(C1=NCCN1)O2 (configuration not stated) [IDAZOXAN HYDROCHLORIDE] | – | – | – | – | – | – | – | – | – | pA2 [16]: 7.98
12 | Clc1cc(Cl)c2c(c1)CC(C1=NCCN1)O2 (configuration not stated) | 0.06 | – | – | – | – | – | inactive | 0.14 | < 0.0001 | –
13 | Oc1ccc2c(c1)CC(C1=NCCN1)O2 (configuration not stated) | 0.02 | – | – | – | – | – | inactive | 0.25 | 0.02 | –
14 | Cc1ccc(C)c2c1CC(C1=NCCN1)O2 (configuration not stated) | 0.03 | – | – | – | – | – | inactive | 0.5 | 0.14 | –
15 | CCCC1(C2=NCCN2)Cc2ccccc2O1.Cl (configuration not stated) | 1.9 | inactive | 8.63 | 1 | 1.9 | inactive | – | – | – | Selectivity ratio [1]: 175; pA2 [4]: 6.39
16 | Cl.Clc1cccc2c1OC(C1=NCCN1)C2 (configuration not stated) | 0.64 | inactive | 7.64 | 1 | 0.64 | inactive | – | – | – | –
17 | CC1(C2=NCCN2)Cc2ccccc2O1 (configuration not stated) | 0.25 | – | – | 0.35 | 0.71 | – | – | – | 0.002 | Agonist potency [15]: inactive
